Test results taken from article PMC3830715 (Biochemistry, 2013).
Where a chain is given by its changes, count along the chain named.

Key:
WT PDK1 PH domain [1] = target: T1, WT PDK1 PH domain (Homo sapiens, UniProt O15530); assay type: binding
T1 sequence (O15530 459-550 limits assumed): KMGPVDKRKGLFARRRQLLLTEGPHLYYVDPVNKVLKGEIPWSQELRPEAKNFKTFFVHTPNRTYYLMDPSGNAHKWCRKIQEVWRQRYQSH
In short: (§1)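 PH domain (1 μM, from Sf9 cells) was rapidly mixed by stopped flow with plasma membrane-like SUVs (600 μM total lipid, 6 μM accessible PIP₃). Final concentrations were 0.5 μM protein and 3 μM PIP₃, at 25 °C in HEPES pH 7.4 buffer with 10 mM DTT. Trp-to-dansyl-PE FRET was monitored, and a single-exponential fit gave k_on(app). k_off was estimated from the measured K_D and k_on.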

[2] = test system: WT and T513E PDK1 PH domains; assay type: binding, human; conditions: PC/PS/PIP3 74/24/2 supported bilayer (dioleoyl PIP3), SE n = 3
T513E PDK1 PH domain [3] = target: T2, T513E PDK1 PH domain (Homo sapiens, UniProt O15530, T513E); assay type: binding
T2 sequence (O15530 459-550 T513E limits assumed): T1 sequence (O15530 459-550 limits assumed) with T55E
In short: as §1

WT PDK1 PH domain [4] = target: T1, WT PDK1 PH domain; assay type: binding; remark: listed apart in the source
T513E PDK1 PH domain [5] = target: T2, T513E PDK1 PH domain; assay type: binding; conditions: read-out: KD(IP6); free T513E PH domain in solution, 25 °C, physiological buffer
In short: (§2)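 Free PH domain, purified from Sf9 cells, was titrated with IP₆ in solution at 25 °C. The buffer was HEPES pH 7.4 with 140 mM KCl, 15 mM NaCl, 0.5 mM MgCl₂ and 10 mM DTT. Intrinsic Trp fluorescence was read at ex 284 nm / em 335 nm, slits 1/8 nm. K_DI came from a nonlinear least squares fit assuming homogeneous binding sites.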

WT PDK1 PH domain [6] = target: T1, WT PDK1 PH domain; assay type: binding; conditions: read-out: KD(IP6); free WT PH domain in solution, 25 °C, physiological buffer
In short: as §2

[7] = target: the molecule itself; assay: single molecule TIRFM brightness analysis

Molecule: CCCCCCCCCCCCCCCC(=O)OC[C@H](COP(=O)(O)OC1[C@H](O)[C@H](OP(=O)(O)O)C(OP(=O)(O)O)[C@H](OP(=O)(O)O)[C@H]1O)OC(=O)CCCCCCCCCCCCCCC (some centres unmarked) [PIP3, 1,2-dipalmitoylphosphatidylinositol 3,4,5-trisphosphate]
- kon (app) (WT PDK1 PH domain [1]; WT PH domain 0.5 μM, 3 μM accessible PIP3, 25 °C): 1.6e+06 ± 100000 M⁻¹ s⁻¹
- koff (calc) (WT PDK1 PH domain [1]; WT PH domain, estimated from measured KD and kon): 0.3 ± 0.2 ms ^−1
- higher concentration of T513E PH domain needed relative to WT for same density of membrane-associated single particles (lower affinity for target PIP3 bilayer) [2]: 9.7 ± 1.9 fold
- kon (app) (T513E PDK1 PH domain [3]; T513E PH domain 0.5 μM, 3 μM accessible PIP3, 25 °C): 2.5e+06 ± 100000 M⁻¹ s⁻¹
- koff (calc) (T513E PDK1 PH domain [3]; T513E PH domain, estimated from measured KD and kon): 18 ± 5 ms ^−1
- greater PIP3 membrane affinity of dimeric WT relative to monomeric T513E (WT PDK1 PH domain [4]; plasma membrane-like bilayers): 35 fold

Molecule: O=P(O)(O)OC1C(OP(=O)(O)O)C(OP(=O)(O)O)C(OP(=O)(O)O)C(OP(=O)(O)O)C1OP(=O)(O)O (centres unmarked) [IP6, Inositol 1,2,3,4,5,6-hexakisphosphate]
- Kd (T513E PDK1 PH domain [5]): 30 ± 11 µM
- Kd (WT PDK1 PH domain [6]): 9 ± 3 µM
- membrane-bound protein displaced (WT PDK1 PH domain [4]; 1 mM IP6, WT PH domain on PIP3 target membranes): less than 5%

Molecule: O=P(O)(O)OC1[C@H](O)[C@H](OP(=O)(O)O)C(OP(=O)(O)O)[C@H](OP(=O)(O)O)[C@H]1O (some centres unmarked) [IP4, inositol 1,3,4,5-tetrakis(phosphate)]
- higher affinity for IP4 than for IP6 (WT PDK1 PH domain [4]; WT PH domain): 80 fold

B1: human WT PDK1 PH domain, AF555-labeled (domain or fragment, UniProt O15530 409-556, looked up)
chain: GSNIEQYIHDLDSNSFELDLQFSEDEKRLLLEKQAGGNPWHQFVENNLILKMGPVDKRKGLFARRRQLLLTEGPHLYYVDPVNKVLKGEIPWSQELRPEAKNFKTFFVHTPNRTYYLMDPSGNAHKWCRKIQEVWRQRYQSHPDAAVQ
modifications: Alexa Fluor 555 on the N-terminal Sfp labeling tag (enzymatic labeling, up to ~50% labeling efficiency)
- stoichiometry N [7]: 2
